{"source": "ChEMBL document CHEMBL4354800", "about": "“Amphiphilic nebramine-based hybrids Rescue legacy antibiotics from intrinsic resistance in multidrug-resistant Gram-negative bacilli” (Eur J Med Chem, 2019)", "key": {"Acinetobacter baumannii [1]": {"test_system": "Acinetobacter baumannii", "assay": "Synergistic antibacterial activity against multidrug-resistant Acinetobacter baumannii AB030 assessed as fractional inhibitory concentration index in presence of rifampicin incubated for 18 hrs by broth dilution method", "assay_type": "functional"}, "Pseudomonas aeruginosa [2]": {"test_system": "Pseudomonas aeruginosa", "assay": "Potentiation of rifampicin-induced antimicrobial activity against MDR/XDR Pseudomonas aeruginosa isolate 100036 harboring GyrA Thr83Ile mutant assessed as rifampicin MIC50 incubated for 18 hrs by broth microdilution method (reference value: 8 microg/ml)", "assay_type": "functional", "details": "isolate 100036, 18 h"}, "Acinetobacter baumannii [3]": {"test_system": "Acinetobacter baumannii", "assay": "Synergistic antibacterial activity against multidrug-resistant Acinetobacter baumannii AB031 assessed as fractional inhibitory concentration index in presence of rifampicin incubated for 18 hrs by broth dilution method", "assay_type": "functional"}, "Pseudomonas aeruginosa [4]": {"test_system": "Pseudomonas aeruginosa", "assay": "Potentiation of rifampicin-induced antibacterial activity against MDR/XDR Pseudomonas aeruginosa isolate 101243 devoid of GyrA T83I mutant assessed as fold reduction in rifampicin MIC at 7.5 uM incubated for 18 hrs by broth microdilution method", "assay_type": "functional", "in_short": "(§1)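 CLSI broth microdilution. Overnight cultures were set to 0.5 McFarland in saline, diluted 1:50 in Mueller-Hinton broth to a final 5 × 10^5 CFU/mL, and incubated 18 h at 37 °C against 2-fold antibiotic dilutions. A fixed adjuvant level was present throughout. MIC = lowest concentration with no visible turbidity, confirmed at 590 nm. Potentiation = fold drop in antibiotic MIC versus antibiotic alone.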"}, "Pseudomonas aeruginosa [5]": {"test_system": "Pseudomonas aeruginosa", "assay": "Disruption of electrical component of PMF with transmembrane chemical component increment in Pseudomonas aeruginosa PAO1 membrane assessed as increase in tetracycline uptake measured every 1 min for 30 mins by fluorescence based assay", "assay_type": "organism-based", "details": "Bacterial membrane", "in_short": "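P. aeruginosa PAO1 was grown to OD600 0.6, washed and resuspended in 10 mM HEPES pH 7.2, then treated with varying compound concentrations plus […] tetracycline. Fluorescence (ex 405/em 535 nm) was read each minute for 30 min at room temperature. Triplicates, averaged.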"}, "Pseudomonas aeruginosa [6]": {"test_system": "Pseudomonas aeruginosa", "assay": "Potentiation of minocycline-induced antibacterial activity against MDR/XDR Pseudomonas aeruginosa isolate PA259-96918 harboring GyrA T83I mutant assessed as fold reduction in minocycline MIC at 7.5 uM incubated for 18 hrs by broth microdilution method", "assay_type": "functional"}, "Klebsiella pneumoniae [7]": {"test_system": "Klebsiella pneumoniae", "assay": "Potentiation of minocycline-induced antibacterial activity against Klebsiella pneumoniae 116381 assessed as fold reduction in minocycline MIC at 7.5 uM incubated for 18 hrs by broth dilution method", "assay_type": "functional", "in_short": "(§2)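 Antibiotic MIC determined by CLSI broth microdilution (MHB, 5 × 10^5 CFU/mL, 18 h, 37 °C), once alone and once with a fixed concentration of the adjuvant. Potentiation is the ratio of the antibiotic MIC alone to its MIC in the presence of the adjuvant.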"}, "Pseudomonas aeruginosa [8]": {"test_system": "Pseudomonas aeruginosa", "assay": "Potentiation of rifampicin-induced antimicrobial activity against MDR/XDR Pseudomonas aeruginosa isolate PA264-104354 harboring GyrA Thr83Ile mutant assessed as rifampicin MIC50 incubated for 18 hrs by broth microdilution method (reference value: 8 microg/ml)", "assay_type": "functional", "details": "isolate PA264-104354, 18 h"}, "Pseudomonas aeruginosa [9]": {"test_system": "Pseudomonas aeruginosa", "assay": "Potentiation of rifampicin-induced antimicrobial activity against MDR/XDR Pseudomonas aeruginosa isolate 100036 harboring GyrA Thr83Ile mutant assessed as rifampicin MIC80 incubated for 18 hrs by broth microdilution method (reference value: 16 microg/ml)", "assay_type": "functional", "details": "isolate 100036, 18 h"}, "Pseudomonas aeruginosa [10]": {"test_system": "Pseudomonas aeruginosa", "assay": "Potentiation of minocycline-induced antimicrobial activity against MDR/XDR Pseudomonas aeruginosa isolate PA259-96918 harboring GyrA Thr83Ile mutant assessed as minocycline MIC50 incubated for 18 hrs by broth microdilution method (reference value: 16 microg/ml)", "assay_type": "functional", "details": "isolate PA259-96918, 18 h"}, "Acinetobacter baumannii [11]": {"test_system": "Acinetobacter baumannii", "assay": "Potentiation of rifampicin-induced antibacterial activity against multidrug-resistant Acinetobacter baumannii AB030 assessed as fold reduction in rifampicin MIC at 7.5 uM incubated for 18 hrs by broth dilution method", "assay_type": "functional", "in_short": "as §1"}, "Pseudomonas aeruginosa [12]": {"test_system": "Pseudomonas aeruginosa", "assay": "Potentiation of moxifloxacin-induced antibacterial activity against MDR/XDR Pseudomonas aeruginosa isolate PA264-104354 harboring GyrA T83I mutant assessed as fold reduction in moxifloxacin MIC at 7.5 uM incubated for 18 hrs by broth microdilution method", "assay_type": "functional", "in_short": "as §1"}, "Pseudomonas aeruginosa [13]": {"test_system": "Pseudomonas aeruginosa", "assay": "Potentiation of moxifloxacin-induced antibacterial activity against MDR/XDR Pseudomonas aeruginosa isolate 91433 devoid of GyrA T83I mutant assessed as fold reduction in moxifloxacin MIC at 9 uM incubated for 18 hrs by broth microdilution method", "assay_type": "functional", "in_short": "as §1"}, "Escherichia coli [14]": {"test_system": "Escherichia coli", "assay": "Potentiation of rifampicin-induced antibacterial activity against Escherichia coli ATCC 25922 assessed as fold reduction in rifampicin MIC at 2.0 uM incubated for 18 hrs by broth dilution method", "assay_type": "functional", "in_short": "as §2"}, "Escherichia coli [15]": {"test_system": "Escherichia coli", "assay": "Antimicrobial activity against Escherichia coli 107115 incubated for 18 hrs by broth dilution method", "assay_type": "functional", "details": "Escherichia coli, 107115, 18 h", "in_short": "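Broth microdilution per CLSI: overnight cultures set to 0.5 McFarland in saline, diluted 1:50 in Mueller-Hinton broth to a final 5 × 10^5 CFU/mL, added to 2-fold serial dilutions, incubated 18 h at 37 °C; MIC is the lowest concentration without visible turbidity, confirmed at 590 nm.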"}, "Escherichia coli [16]": {"test_system": "Escherichia coli", "assay": "Antimicrobial activity against Escherichia coli ATCC 25922 incubated for 18 hrs by broth dilution method", "assay_type": "functional", "details": "ATCC 25922, 18 h", "in_short": "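CLSI broth microdilution. Overnight cultures were adjusted to 0.5 McFarland in saline, diluted 1:50 in Mueller-Hinton broth, and inoculated at a final 5 × 10^5 CFU/mL. Compounds were tested as 2-fold serial dilutions and incubated 18 h at 37 °C. MIC was the lowest concentration with no visible turbidity, confirmed by absorbance at 590 nm.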"}, "Escherichia coli [17]": {"test_system": "Escherichia coli", "assay": "Potentiation of minocycline-induced antibacterial activity against Escherichia coli 107115 assessed as fold reduction in minocycline MIC at 4.1 uM incubated for 18 hrs by broth dilution method", "assay_type": "functional", "in_short": "as §2"}, "Acinetobacter baumannii [18]": {"test_system": "Acinetobacter baumannii", "assay": "Potentiation of rifampicin-induced antibacterial activity against multidrug-resistant Acinetobacter baumannii AB110193 assessed as fold reduction in rifampicin MIC at 4.1 uM incubated for 18 hrs by broth dilution method", "assay_type": "functional", "in_short": "as §1"}, "Klebsiella pneumoniae [19]": {"test_system": "Klebsiella pneumoniae", "assay": "Potentiation of minocycline-induced antibacterial activity against Klebsiella pneumoniae 113250 assessed as fold reduction in minocycline MIC at 4.1 uM incubated for 18 hrs by broth dilution method", "assay_type": "functional", "in_short": "as §2"}, "Escherichia coli [20]": {"test_system": "Escherichia coli", "assay": "Synergistic antibacterial activity against Escherichia coli ATCC 25922 assessed as fractional inhibitory concentration index in presence of minocycline incubated for 18 hrs by broth dilution method", "assay_type": "functional", "in_short": "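Checkerboard titration of the adjuvant against the antibiotic, run under the CLSI microdilution conditions (MHB, 5 × 10^5 CFU/mL, 18 h, 37 °C). Each agent's FIC is its MIC in combination divided by its MIC alone; FICI is the sum of the two FICs. FICI ≤0.5 was read as synergy, >0.5–4.0 as no interaction, and >4.0 as antagonism.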"}, "Acinetobacter baumannii [21]": {"test_system": "Acinetobacter baumannii", "assay": "Potentiation of minocycline-induced antibacterial activity against multidrug-resistant Acinetobacter baumannii AB92247 assessed as fold reduction in minocycline MIC at 4.1 uM incubated for 18 hrs by broth dilution method", "assay_type": "functional"}, "Klebsiella pneumoniae [22]": {"test_system": "Klebsiella pneumoniae", "assay": "Potentiation of rifampicin-induced antibacterial activity against Klebsiella pneumoniae 116381 assessed as fold reduction in rifampicin MIC at 4.1 uM incubated for 18 hrs by broth dilution method", "assay_type": "functional", "in_short": "as §2"}}, "data": [{"smiles": "COc1c(N2C[C@@H]3CCCN(CCCCCCCCCCCCO[C@@H]4[C@@H](O)[C@H](N)C[C@H](N)[C@H]4O[C@H]4O[C@H](CN)[C@@H](O)C[C@H]4N)[C@@H]3C2)c(F)cc2c(=O)c(C(=O)O)cn(C3CC3)c12.Cl.Cl.Cl.Cl.Cl", "values": [{"measurement": "fractional inhibitory concentration index (FICI)", "setting": "Acinetobacter baumannii [1]", "result": "0.031 - 0.281"}, {"measurement": "MIC50", "setting": "Pseudomonas aeruginosa [2]", "result": 0.06, "unit": "µg/mL"}, {"measurement": "fractional inhibitory concentration index (FICI)", "setting": "Acinetobacter baumannii [3]", "result": 0.04}, {"measurement": "fold change (FC)", "setting": "Pseudomonas aeruginosa [4]", "result": 32}, {"measurement": "Activity", "setting": "Pseudomonas aeruginosa [5]", "result": "Dose-dependent effect"}, {"measurement": "fold change (FC)", "setting": "Pseudomonas aeruginosa [6]", "result": 32}, {"measurement": "fold change (FC)", "setting": "Klebsiella pneumoniae [7]", "result": 16}, {"measurement": "MIC50", "setting": "Pseudomonas aeruginosa [8]", "result": 0.06, "unit": "µg/mL"}, {"measurement": "MIC80", "setting": "Pseudomonas aeruginosa [9]", "result": 0.13, "unit": "µg/mL"}, {"measurement": "MIC50", "setting": "Pseudomonas aeruginosa [10]", "result": 0.5, "unit": "µg/mL"}, {"measurement": "fold change (FC)", "setting": "Acinetobacter baumannii [11]", "result": 32}, {"measurement": "fold change (FC)", "setting": "Pseudomonas aeruginosa [12]", "result": 16}]}, {"smiles": "Cl.Cl.Cl.Cl.Cl.Cl.NC[C@H]1O[C@H](O[C@H]2[C@H](OCCCCCCCCCCN3CCN(Cc4cccc5ccccc45)CC3)[C@@H](O)[C@H](N)C[C@@H]2N)[C@H](N)C[C@@H]1O", "values": [{"measurement": "fold change (FC)", "setting": "Pseudomonas aeruginosa [13]", "result": 8}]}, {"smiles": "Cl.Cl.Cl.Cl.Cl.NC[C@H]1O[C@H](O[C@H]2[C@H](OCCCCCCCCCCCCN3CCN(c4cc5c(cc4F)c(=O)c(C(=O)O)cn5C4CC4)CC3)[C@@H](O)[C@H](N)C[C@@H]2N)[C@H](N)C[C@@H]1O", "values": [{"measurement": "fold change (FC)", "setting": "Escherichia coli [14]", "result": 128}, {"measurement": "MIC", "setting": "Escherichia coli [15]", "result": 32, "unit": "µg/mL"}, {"measurement": "MIC", "setting": "Escherichia coli [16]", "result": 8, "unit": "µg/mL"}, {"measurement": "fold change (FC)", "setting": "Escherichia coli [17]", "result": 16}, {"measurement": "fold change (FC)", "setting": "Acinetobacter baumannii [18]", "result": 64}, {"measurement": "fold change (FC)", "setting": "Klebsiella pneumoniae [19]", "result": 2}, {"measurement": "fractional inhibitory concentration index (FICI)", "setting": "Escherichia coli [20]", "result": 0.504}, {"measurement": "fold change (FC)", "setting": "Acinetobacter baumannii [21]", "result": 2}, {"measurement": "fold change (FC)", "setting": "Klebsiella pneumoniae [22]", "result": ">=128"}]}]}
